The list is not random: actives were taken first. Their share in the collection is about 3.1%.
MBD2 inh: inhibitors of MBD2 binding to methylated DNA, primary screen, biochemical, TR-FRET, DNA-binding domain, human; Methyl-CpG-binding domain protein 2 (Homo sapiens), Q9UBB5; MBD2 binding to methylated oligonucleotide; inhibition, % at 4.4 µM; 0.31% of 370,000 active; in the data active means inhibition above about 13%
LEDGF integ inh: blockers of LEDGF/p75-dependent integrase strand transfer – biochemical, TR-FRET, high throughput, primary screen; HIV-1 integrase (with human LEDGF/p75); TR-FRET IN-LEDGF/p75 DNA integration, Eu/Cy5; inhibition, % at 3.7 µM; 0.64% of 370,000 active;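 active means inhibition above the screen-wide mean plus 3 SD, cut at about 13% in these data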;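 further: signal is the Cy5 over europium emission ratio at 671 and 618 nm; 0% = plate median of compound wells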
RBBP9 inh: human RBBP9 inhibitors, primary screen, biochemical, fluorescence polarization, FP-Rh probe, HTS | Serine hydrolase RBBP9 (Homo sapiens), O75884 | recombinant RBBP9 | inhibition, % at 7.94 µM | 0.2% of 220,000 active;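 active means inhibition above the campaign mean of all tested compounds plus 3 SD, cut at about 14% in these data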;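 further: plate controls were DMSO wells with RBBP9 for no effect and wells lacking RBBP9 protein for full effect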
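Test system: recombinant human RBBP9. Quantity: 2.5 µM RBBP9 dispensing solution, before mixing. Detection: FP readout at 525/598 nm. Reagent: Serine-hydrolase probe FP-Rh, 375 nM pre-mixing. Measure: % inhibition. Control set: DMSO-treated enzyme wells and wells lacking RBBP9. Buffer or medium: Tris-NaCl-Pluronic buffer, pH 8.0. Times: preincubation 30 min plus labeling 45 min at 25 °C.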
ABHD5 PLIN5 PPI: ABHD5-PLIN5 interaction inhibitors, primary screen, cell lysate, split luciferase complementation, luminescence. Perilipin-5 (Homo sapiens) + 1-acylglycerol-3-phosphate O-acyltransferase ABHD5 (Homo …. Split G. princeps luciferase complementation, 4 h. inhibition, % at 4 µM. 0.78% of 360,000 active. AID 602281, 2012;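 active means inhibition above the mean inhibition across every tested compound plus 3 SD, cut at about 22% in these data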;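 further: 0% = DMSO only wells and the 100% control is not disclosed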
Target sequence (Q00G26 whole entry, looked up): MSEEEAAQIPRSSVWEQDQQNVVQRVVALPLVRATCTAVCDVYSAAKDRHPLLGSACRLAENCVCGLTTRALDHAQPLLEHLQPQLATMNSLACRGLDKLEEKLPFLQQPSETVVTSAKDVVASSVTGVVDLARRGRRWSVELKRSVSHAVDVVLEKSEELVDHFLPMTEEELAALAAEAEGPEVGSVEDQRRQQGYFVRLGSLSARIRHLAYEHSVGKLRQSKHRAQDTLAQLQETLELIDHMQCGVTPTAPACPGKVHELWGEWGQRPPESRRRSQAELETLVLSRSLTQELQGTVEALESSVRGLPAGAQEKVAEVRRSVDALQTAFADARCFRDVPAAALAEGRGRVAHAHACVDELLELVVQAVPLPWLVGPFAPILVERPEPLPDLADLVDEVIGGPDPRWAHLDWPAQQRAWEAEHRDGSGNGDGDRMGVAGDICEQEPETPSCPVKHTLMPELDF
Target sequence (Q8WTS1 whole entry, looked up): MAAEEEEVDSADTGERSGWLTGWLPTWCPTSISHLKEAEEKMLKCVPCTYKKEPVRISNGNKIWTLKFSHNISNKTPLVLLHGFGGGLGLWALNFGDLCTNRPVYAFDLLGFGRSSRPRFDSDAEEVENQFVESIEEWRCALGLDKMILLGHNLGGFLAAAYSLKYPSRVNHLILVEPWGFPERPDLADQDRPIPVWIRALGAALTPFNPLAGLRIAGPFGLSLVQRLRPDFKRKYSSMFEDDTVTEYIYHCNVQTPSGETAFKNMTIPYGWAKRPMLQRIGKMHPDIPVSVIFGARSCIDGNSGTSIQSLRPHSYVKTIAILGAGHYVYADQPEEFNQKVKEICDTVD
UHRF1 binding: UHRF1 methylated DNA binding inhibitors, primary screen, counter-screen for MBD2 inhibitor project, biochemical, TR-FRET, human UHRF1, single concentration | AID 687016, 2013 | inhibition, % at 4.4 µM | UHRF1 binding to methylated oligo | E3 ubiquitin-protein ligase UHRF1 (Homo sapiens), Q96T88 | 0.75% of 370,000 active; in the data active means inhibition above about 21%;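 further: UHRF1 SRA domain binding a hemimethylated CpG hairpin DNA probe; 0% = median of test compound wells and 100% = reference inhibitor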
PRMT1 FP inh: PRMT1 methyltransferase inhibitors, primary screen, biochemical, fluorescence polarization; 1.3% of 370,000 active; recombinant PRMT1, activity-based probe fluorescence polarization; inhibition, % at 2.79 µM; AID 652257, 2013;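 active means inhibition above about 21% made by adding two undisclosed values, limit read from the data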
PRMT1 inh conf: PRMT1 methyltransferase inhibitors, confirmation, biochemical, fluorescence polarization, triplicate | shares compounds with PRMT1 FP inh | recombinant His-PRMT1, activity-based probe fluorescence polarization | inhibition, % at 2.79 µM | 42% of 3,300 active;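 active means mean inhibition across replicates above the hit cutoff derived for the earlier primary screen, cut at about 22% in these data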
The depositor's hits bear a star.

What do the screens show for `Cn1nnnc1SC1CC(=O)N(c2ccccc2)C1=O` (stereo not drawn)?
MBD2 inh: -5; LEDGF integ inh: -1; RBBP9 inh: 0; ABHD5 PLIN5 PPI: 8; UHRF1 binding: 1; PRMT1 FP inh: 56*; PRMT1 inh conf: 75*

What do the screens show for `COC(=O)C1=C(C)N(Cc2ccccc2C(F)(F)F)C(=NCc2ccc(C(F)(F)F)cc2)NC1c1ccccc1` (stereo not drawn)?
MBD2 inh: 0; LEDGF integ inh: -6; UHRF1 binding: 1; PRMT1 FP inh: 0

Results for Cc1ncc(CN2CCCC(C(=O)Nc3ccc(-c4ccco4)cc3)C2)cn1 (stereo not drawn) ?
MBD2 inh: 2; LEDGF integ inh: 3; ABHD5 PLIN5 PPI: 15; UHRF1 binding: 2; PRMT1 FP inh: 10

What do the screens show for `S=c1nccc(-c2ccc(Cl)cc2)[nH]1`?
MBD2 inh: -8; LEDGF integ inh: 5; RBBP9 inh: -1; ABHD5 PLIN5 PPI: -5; UHRF1 binding: -1; PRMT1 FP inh: 26*; PRMT1 inh conf: 27*

What do the screens show for `S=C(Nc1ccccc1)OC1CCC12CCC(c1ccccc1)CC2` (stereo not drawn)?
MBD2 inh: 0; LEDGF integ inh: -4; UHRF1 binding: 0; PRMT1 FP inh: 1

What do the screens show for `COC(=O)C1CN(C2CCCC2)CCS(=O)(=O)N1Cc1cn(Cc2ccc(F)cc2)nn1` (stereo not drawn)?
MBD2 inh: 3; LEDGF integ inh: 3; UHRF1 binding: 11; PRMT1 FP inh: -4

How did COc1ccc(C2CC(=O)C(c3ccccc3OC)=CN2Cc2ccccc2)cc1 (stereo not drawn) do in these assays?
MBD2 inh: 3; LEDGF integ inh: 2; UHRF1 binding: 1; PRMT1 FP inh: -3

How did OCCN1CCN(C(=S)c2ccc(Cl)cc2)CC1 do in these assays?
MBD2 inh: 0; LEDGF integ inh: -4; RBBP9 inh: 0; ABHD5 PLIN5 PPI: 7; UHRF1 binding: -2; PRMT1 FP inh: 32*; PRMT1 inh conf: 40*

What do the screens show for `Cc1ccc(NC(=O)CSc2nc(O)c(Cc3ccccc3)c(=O)n2-c2ccccc2)cc1`?
MBD2 inh: 3; LEDGF integ inh: 3; RBBP9 inh: 1; ABHD5 PLIN5 PPI: -8; UHRF1 binding: 20; PRMT1 FP inh: 33*; PRMT1 inh conf: 29*

How did Oc1ccccc1OCc1nc2ccccc2s1 do in these assays?
MBD2 inh: -5; LEDGF integ inh: 1; RBBP9 inh: -13; ABHD5 PLIN5 PPI: -9; UHRF1 binding: -5; PRMT1 FP inh: 28*; PRMT1 inh conf: 10

How did Cc1ccc(S(=O)(=O)c2nc(S(C)(=O)=O)sc2N2CCC(C)CC2)cc1 do in these assays?
MBD2 inh: 9; LEDGF integ inh: -2; ABHD5 PLIN5 PPI: 0; UHRF1 binding: 5; PRMT1 FP inh: 28*; PRMT1 inh conf: 1

What do the screens show for `O=C(OCN1C(=O)c2ccccc2C1=O)C1CCCCC1`?
MBD2 inh: 6; LEDGF integ inh: 0; RBBP9 inh: -2; ABHD5 PLIN5 PPI: 2; UHRF1 binding: 1; PRMT1 FP inh: 3

Results for CC(C)N(C(=O)C[n+]1ccc(/C=N/O)cc1)C(C)C ?
MBD2 inh: 1; LEDGF integ inh: 1; RBBP9 inh: -3; ABHD5 PLIN5 PPI: -2; UHRF1 binding: -1; PRMT1 FP inh: -4

How did COc1ccc(C(=O)C2(C(=O)NCCO)CC(c3ccccn3)=NO2)cc1 (stereo not drawn) do in these assays?
MBD2 inh: 0; LEDGF integ inh: 5; UHRF1 binding: 0; PRMT1 FP inh: -3

Results for Cc1ccc(C(C)C)c(OCC(=O)NS(=O)(=O)c2ccc(Cl)cc2)c1 ?
MBD2 inh: -5; LEDGF integ inh: 3; ABHD5 PLIN5 PPI: 1; UHRF1 binding: 1; PRMT1 FP inh: 1

How did COC(=O)c1cc(S(=O)(=O)N2CCN(c3cccc(C(F)(F)F)c3)CC2)cn1C do in these assays?
MBD2 inh: -5; LEDGF integ inh: -1; UHRF1 binding: -2; PRMT1 FP inh: -4

What do the screens show for `O=C(CNC(=O)c1ccccc1)NCC(=O)OCC(=O)c1ccc([N+](=O)[O-])cc1`?
MBD2 inh: 2; LEDGF integ inh: 1; RBBP9 inh: 2; ABHD5 PLIN5 PPI: -7; UHRF1 binding: -4; PRMT1 FP inh: 35*; PRMT1 inh conf: 49*

How did CCN(CC)c1ccc(NC(=O)c2ccccc2)cc1S(=O)(=O)Nc1ccccc1OC do in these assays?
MBD2 inh: -9; LEDGF integ inh: 5; RBBP9 inh: -22; ABHD5 PLIN5 PPI: -7; UHRF1 binding: -4; PRMT1 FP inh: 27*; PRMT1 inh conf: 10

What do the screens show for `Cc1ccc(-c2cccc(NC(=O)C3C4C=CC(C4)C3C(=O)O)c2)o1` (stereo not drawn)?
MBD2 inh: -6; LEDGF integ inh: -4; RBBP9 inh: -4; ABHD5 PLIN5 PPI: 3; UHRF1 binding: -2; PRMT1 FP inh: 54*; PRMT1 inh conf: -2

Results for Cc1cccc(N2C(=O)C=CC2=O)c1 ?
MBD2 inh: -6; LEDGF integ inh: 9; ABHD5 PLIN5 PPI: 6; UHRF1 binding: 1; PRMT1 FP inh: 71*; PRMT1 inh conf: 88*

How did CCCCN(C)S(=O)(=O)c1ccc2[nH]c(=O)oc2c1 do in these assays?
MBD2 inh: -8; LEDGF integ inh: 1; UHRF1 binding: -3; PRMT1 FP inh: -2

What do the screens show for `CC(=O)Nc1ccc(SC[C@H](Cc2ccccc2)N2CC[C@@H](C(C)(C)C)CCC2=O)cc1`?
MBD2 inh: -6; LEDGF integ inh: 4; ABHD5 PLIN5 PPI: -7; UHRF1 binding: 2; PRMT1 FP inh: 52*; PRMT1 inh conf: 39*

Results for O=C(OCC(=O)C12CC3CC(CC(C3)C1)C2)c1ccc(O)cc1 ?
MBD2 inh: -3; LEDGF integ inh: -1; ABHD5 PLIN5 PPI: -3; UHRF1 binding: 2; PRMT1 FP inh: 56*; PRMT1 inh conf: -7

What do the screens show for `Cc1cccc(Cn2cc(COC(=O)NCCc3ccccc3)nn2)c1`?
MBD2 inh: -2; LEDGF integ inh: -1; UHRF1 binding: 0; PRMT1 FP inh: -2

How did Cc1ccsc1S(=O)(=O)n1c(CN2CCOCC2)nc2ccccc21 do in these assays?
MBD2 inh: 1; LEDGF integ inh: -4; UHRF1 binding: -3; PRMT1 FP inh: 4

Compound activity from PubChem.
